Sampled rows, rich in hits. Any-hit rate of the full collection: about 9.2%.
Dynein transport = inhibitors of GR-EGFP nuclear translocation, primary screen, dynein cargo transport inhibitor project, imaging, high-content, 3617.4 mouse cells; test concentration mostly 20 µM; stimulated with dexamethasone, 1 µM; hits give low values; z-score, hits read low; 220,000 tested, 0.47% active; AID 1381, 2008;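 active = plate z-score of nuclear minus cytoplasmic receptor signal below a set negative limit, without overly bright fluorescence or cell loss, cut at about -3.5 in these data, passing the limit was not always enough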;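 note: z-score of nuclear minus cytoplasmic ring GR-EGFP intensity difference per well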
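Schedule: 48 h induction, then 1 h compound, then 30 min agonist, 37 °C. Buffer or medium: tetracycline-free induction medium containing charcoal-stripped FBS. Reagent: 1.0 µM final dexamethasone stimulus. Evaluation: nuclear versus cytoplasmic GR-EGFP signal, averaged per well. Signal: high-content fluorescence imaging after fixation.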
Lmaj promast = Leishmania major promastigote growth inhibition, primary screen; Leishmania major promastigotes, resazurin fluorescence viability; inhibition, % at 10 µM; 200,000 tested, 9% active; in the data active = inhibition above about 50%;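 note: promastigotes grown with compound for 44 hours at 28 °C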
Autophagy mod = autophagy modulators in MEF cells, primary screen, imaging, high-content, MEF GFP-LC3; MEF GFP-LC3 puncta imaging; test concentration mostly 10 µM; calls only at 10 µM (by protocol); 190,000 tested, 0.98% active;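 active = percentage of spot-positive cells more than 3 SD above its plate mean, without a fluorescence outlier flag or 80% toxicity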;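 note: spot-positive cell cutoff set from DMSO-treated cells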
HCT116 bCat-KO = primary screen for growth suppressors in beta-catenin knockout HCT116 cells (colon tumor, human). viability, % at 10 µM. HCT116 beta-catenin knockout viability, CellTiter-Glo, 60 h; hits give low values. AID 818, 2007. 140,000 tested, 1.5% active;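 active = viability at or under a set limit, the compound median less 4 SD, cut at about 6% in these data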;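 note: 0% = Hyamine 1622 control at 20 µM and 100% = untreated cell control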
HCT116 PTEN-null = growth suppression of PTEN-null HCT116, primary screen, cell-based, CellTiter-Glo | viability, % at 10 µM | 140,000 tested, 1.2% active | HCT116 PTEN-null viability, 60 h; hits give low values;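 active = viability at or below a set limit, 4 SD under the median of all tested compounds, cut at about 3.7% in these data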;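 note: PTEN knockout HCT116 line with beta catenin targeted HCT116 as companion control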
Numbers without * were called inactive; i = inactive; . = not tested or not shown; + = active, no number.

SMILES | Dynein transport | Lmaj promast | Autophagy mod | HCT116 bCat-KO | HCT116 PTEN-null
Cc1cc(Cl)c(S(=O)(=O)N2CCCCCC2)cc1OCC(=O)NC1CCCCC1 | -1.2 | 96* | i | 17 | 21
Cc1ccccc1NC(=O)c1cc(C(=O)c2cc(Cl)ccc2O)cn(-c2ccccc2C)c1=O | -0.81 | 61* | i | 8 | 6
Nc1nc(N2CCCCC2)c(C=O)c(N2CCCCC2)n1 | -0.13 | 8 | + | . | .
COc1ccc(C(C(=O)Nc2ccc(C(C)C)cc2)N(Cc2ccco2)C(=O)CC2NC(=O)NC2=O)cc1 (stereo not drawn) | -0.065 | 4 | i | . | .
O=C(Nc1cccc(F)c1)C1CCN(C(=O)c2ccccc2Cl)CC1 | -0.37 | -1 | i | 92 | 103
O=C(NNc1cc(C(F)(F)F)nc2ccccc12)Nc1cccc(Cl)c1 | 1.9 | . | . | . | .
Cc1cccc(NS(=O)(=O)c2cc(C(=O)NCCC3=CCCCC3)ccc2Cl)c1 | -1.1 | 4 | i | 44 | 43
COC(=O)c1cc2occc2n1Cc1nc(-c2ccc(Cl)cc2)oc1C | -0.79 | -3 | i | 79 | 93
COc1cccc(C(=O)NC2CCN(C(=O)N3CCCCC3)CC2)c1 | -0.73 | -6 | i | 92 | 90
CC1=C(C(=O)Nc2ccccc2)C(c2ccc(C)cc2)N=C(Nc2nc3ccccc3o2)N1 (stereo not drawn) | -0.31 | 2 | i | 7 | 3.6*
O=C(COc1ccc(-c2ccccc2)cc1)N/N=C/c1cc(O)ccc1Br | 1 | 70* | i | 100 | 89
COc1ccccc1N1CCN(Cc2ccc(O)c3ncccc23)CC1 | 0.87 | 101* | i | 3.3* | 1.7*
Cc1cc(C(=O)CN2CCC(C)CC2)c(C)n1-c1ccc(F)cc1 | 1.5 | 91* | i | 74 | 72
COc1cc(OC)cc(C(=O)Nc2nnc(NC(=S)Nc3ccccc3)s2)c1 | 0.27 | 55* | i | 67 | 59
C(#Cc1ccc(C#CCN2CCCC2)cc1)CN1CCCC1 | -0.16 | 92* | i | 81 | 82
CS(=O)(=O)N1N=C(c2cccs2)CC1c1ccco1 (stereo not drawn) | 2.3 | -3 | i | . | .
Cc1[nH]n(-c2ccc([N+](=O)[O-])cc2)c(=O)c1C=NCCN1CCN(C(=O)c2ccccc2)CC1 | -0.029 | -5 | i | 63 | 64
CC1=CC(=NOC(=O)/C=C/c2ccccc2)C=C(C)C1=O | -1.4 | 101* | i | 18 | 6
O=C(Nc1nnc(-c2ccc(Cl)cc2)o1)c1ccc(N2C(=O)CCC2=O)cc1 | 0.77 | 66* | i | 75 | 82
COC(=O)[C@@H]1C(c2c(OC)cc(OC)cc2OC)=NO[C@H]1C(=O)OC | 0.99 | -3 | i | 87 | 100
O=C(Nn1c(-c2ccccc2)nc2ccccc2c1=O)c1cccs1 | 1 | -3 | i | 75 | 82
CCOC(=O)c1ccc(CNCc2ccc(C)cc2)cc1 | 0.95 | 79* | i | 95 | 89
O=C(CN1C2=NCCCN2c2ccccc21)c1cccc(Br)c1 | 0.79 | 94* | i | 57 | 56
COCCCNCCCOc1ccc(C(C)(C)c2ccccc2)cc1 | -1.1 | 99* | i | 78 | 89
O=C(Nc1ccc(Cl)c(Cl)c1)Nc1ccc(Br)cc1F | -0.35 | 0 | i | 4.9* | 4
SMILES | Dynein transport | Lmaj promast | Autophagy mod | HCT116 bCat-KO | HCT116 PTEN-null
CCCc1nnc(N2C(=O)c3cccc4cccc(c34)C2=O)s1 | 0.36 | -4 | i | 95 | 92
COc1ccc(C)cc1S(=O)(=O)N1c2ccccc2CC1C (stereo not drawn) | -0.73 | 100* | i | 76 | 84
CN(C(=O)CO/N=C/c1ccc(OC(F)F)cc1)C1CCS(=O)(=O)C1 (stereo not drawn) | 0.48 | -5 | i | . | .
COc1cc(/C=C2/C(=O)NN(c3ccc(Cl)cc3)C2=O)ccc1OC(=O)c1ccco1 | -0.27 | 52* | i | 103 | 101
COc1cc(/C=C2/C(=O)NN(c3cccc(F)c3)C2=O)ccc1OC(=O)c1ccco1 | -0.67 | -1 | i | 86 | 92
O=c1[nH]c(CSc2cccc[n+]2[O-])nc2ccccc12 | -0.43 | . | . | . | .
